# According to PMC12552610 (Nature Communications, 2025):
# Biological target: Aβ (AD brain homogenates) (Homo sapiens, UniProt P05067)
# Assay: Competition of PiB against [3H]ACI-Aβ ref on AD brain homogenates
# Assay type: binding
# In short: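 Insoluble AD brain fraction prepared by high-salt, Triton X-100 and sucrose ultracentrifugation steps. Competitor serially diluted from 2000 nM to 0.14 nM against tritiated Aβ reference ligand at 15 nM. Run in 50 mM Tris pH 7.5, 0.9% NaCl, 0.1% BSA for 2 h at RT, in duplicate. Samples vacuum-filtered on GF/C, washed five times with ice-cold Tris, then scintillation-counted.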
# Aβ (AD brain homogenates), sequence (P05067 672-713): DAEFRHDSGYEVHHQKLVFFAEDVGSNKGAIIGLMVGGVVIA
smiles,measurement,value
"CNc1ccc(-c2nc3ccc(O)cc3s2)cc1 [Pittsburg compound B, 2-(4-(Methylamino)phenyl)benzo[d]thiazol-6-ol]",displacement of Aβ ref cmpd,can be displaced by it
